# Source: PubChem (several laboratories)
# The full list was thinned out, with hits kept by preference.
# CHOP inh: inhibitors of CHOP promoter induction, primary screen, cell-based, unfolded protein response, luciferase reporter | CHO-K1 CHOP-promoter luciferase, tunicamycin-induced, 15-18 h | inhibition, % at 10 µM | hit rate 3.8% among 220,000 | AID 2732, 2010;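 active means compounds that reduced the stress-induced luciferase reporter signal by more than about 70% of percent inhibition, limit read from the data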;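 further: 0% = tunicamycin plus vehicle and 100% = wells without tunicamycin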
# XBP1 UPR activ: activators of adaptive XBP1 UPR arm, primary screen, cell-based, CHO-XBP1 luciferase reporter, luminescence, uHTS. hit rate 0.33% among 330,000. activation, % at 20 µM. IRE1-XBP1 UPR activation; percent of tunicamycin response, DMSO as zero;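 active means versus positive control, 20 µM dose yields 30% or more activation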;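 further: 100% = tunicamycin at 10 µg/mL and 0% = DMSO only wells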
#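 assay system = CHO-XBP1 luciferase reporter cells | amount = 1000 cells/well | buffer or medium = F12 plus 10% FBS | compound dosing = single point, 20 µM final compound, 1% DMSO | incubation = 16-18 h cell attachment at 37 °C, then 6 h compound exposure | detection = Steady-Glo luminescence read | controls = tunicamycin 10 µg/mL and vehicle-only wells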
# UCH37 DUB inh: inhibitors of human UCH37 deubiquitinase, primary screen, biochemical, Ub-AMC cleavage, fluorescence. purified proteasome/UCH37. inhibition, % (no concentration beside the values). Ubiquitin carboxyl-terminal hydrolase isozyme L5 (Homo sapiens), Q9Y5K5. hit rate 0.33% among 330,000;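 active means mean inhibition over replicate wells above about 20%, limit read from the data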;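 further: 0% = compound-free wells with enzyme and 100% = wells lacking proteasome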
# Target sequence (Q9Y5K5 whole entry, looked up): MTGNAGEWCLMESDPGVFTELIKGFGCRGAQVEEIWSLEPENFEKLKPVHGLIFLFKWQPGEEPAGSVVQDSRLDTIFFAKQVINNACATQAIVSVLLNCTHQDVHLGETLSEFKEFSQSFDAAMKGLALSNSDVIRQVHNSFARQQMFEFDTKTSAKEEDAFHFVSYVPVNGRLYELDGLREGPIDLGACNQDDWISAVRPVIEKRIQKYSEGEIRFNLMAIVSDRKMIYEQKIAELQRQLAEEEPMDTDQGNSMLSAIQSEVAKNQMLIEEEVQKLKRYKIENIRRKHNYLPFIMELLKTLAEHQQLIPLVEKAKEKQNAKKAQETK
#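 Material: human UCH37 enzyme supplied as purified proteasome complex. Measure: % inhibition of Ub-AMC cleavage fluorescence. Medium: pH 7.4 Tris-HCl (50 mM) with ovalbumin, ATP-MgCl2, DTT. Times: 30 min preincubation with enzyme, 25 min cleavage at room temperature. Detection: AMC fluorescence intensity at 355/460 nm.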
# UPR CHOP act: activators of apoptotic CHOP UPR arm, primary screen, cell-based, CHO-CHOP luciferase reporter, luminescence, uHTS | UPR activation; percent of tunicamycin response over DMSO baseline | activation, % at 10 µM | hit rate 0.34% among 330,000;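 active means at 10 µM dose, activation of 40% or more, normalized to positive control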;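 further: 100% = tunicamycin at 10 µg/mL and 0% = DMSO alone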
#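 assay system = CHO CHOP reporter cells | amount = 500 CHO-CHOP cells per well | buffer or medium = F12 with 10% FBS | incubation = 16-18 h cell attachment, then 6 h compound exposure, 37 °C | detection = luminescence read with Steady-Glo | read-out = percent activation relative to tunicamycin control | controls = tunicamycin high control, DMSO low control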
# Fh CTSL1 inh: Fasciola hepatica cathepsin L1 inhibitors, primary screen, counter-screen for PFM18AAP inhibitor project, biochemical, QFRET, fluorogenic peptide substrate | recombinant F. hepatica cathepsin L1, Z-Leu-Arg-MCA fluorescence | inhibition, % at 5.96 µM | hit rate 0.49% among 300,000;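 active means inhibition above the mean of all tested compounds plus 3 SD, set per screening campaign, cut at about 17% in these data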;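 further: 0% = plate median of test compound wells and 100% = 1 µM Z-Phe-Ala-diazomethylketone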
# UPR XBP1 confirm: IRE1-XBP1 UPR arm activators, confirmation, cell-based, CHO-XBP1 luciferase reporter, luminescence, single concentration; shares compounds with XBP1 UPR activ; activation, % at 20 µM; hit rate 63% among 1,000; AID 485299, 2010;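 active means reporter signal at least 30% of the positive control's activation in two or more of four replicate wells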;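 further: plate controls were DMSO negative control for no effect and tunicamycin 10 µg/mL positive control for full effect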
# An asterisk follows results filed as active; x = no result shown.
SMILES,CHOP inh,XBP1 UPR activ,UCH37 DUB inh,UPR CHOP act,Fh CTSL1 inh,UPR XBP1 confirm
C=CCOc1ccc(/C=N/N2C(=O)C(CC(=O)Nc3ccc(F)cc3F)SC2=NC)cc1 (stereo unspecified),70*,51*,x,2,2,81*
O=C(Nc1ccc(SC(F)F)cc1)c1cc(-c2ccncc2)nc2ccccc12,x,64*,5,8,x,48*
C#CCn1c(=NC(=O)c2ccc(Cl)s2)sc2cccc(OC)c21,79*,136*,-94,10,2,112*
c1ccc(-c2ccc(C3=Nn4c(nnc4-c4cc(-c5ccccc5)n[nH]4)SC3)cc2)cc1,-32,64*,7,5,-2,23
N#C/C(=C\c1cn(CCOc2ccccc2)c2ccccc12)C(=O)NCc1ccco1,52,1,-63,1,1,x
Brc1cc(Br)c2ncnc(N3CCCCC3)c2c1,66,59*,2,-1,2,41*
COc1ccc(C(C)=NNC(=O)c2sccc2-n2cccc2)cc1,x,x,-22,x,x,x
Cc1cc(-n2c(SCC(=O)Nc3ccc(F)c(F)c3)nc3n[nH]c(C)c3c2=N)ccc1Cl,x,34*,-20,10,1,60*
CCOC(=O)c1sc(=NC(=O)c2ccc(F)cc2)n(C)c1C,x,5,-54,3,-1,x
COc1ccc(/C=N/Nc2nnc(-c3ccccc3)c(=O)[nH]2)cc1,-73,49*,x,31,-1,73*
CCn1c(/C=C/c2ccc(O)c(O)c2)nc2ccccc2c1=O,x,37*,-7,37,x,21
CN(C)C(=O)c1ccc(N=Nc2c(O)c3ccccc3[nH]c2=O)cc1,x,x,13,x,x,x
O=C(Nc1ccc(-c2nc3c(ccc4ccccc43)o2)cc1)c1ccco1,79*,33*,-139,18,1,15
N#Cc1c(-c2cccc(F)c2)cc(-c2ccccc2)nc1Br,7,0,-30,2,1,x
O=C(Nc1ccccc1N1CCOCC1)c1cccc(Oc2ccccc2)c1,x,1,-2,3,5,x
CC/C(=N/Nc1ccccc1)c1cnnc(-c2ccccc2)n1,40,69*,x,4,-1,10
COC(=O)c1ccc(NC(=S)N2CCN(Cc3ccccc3Cl)CC2)cc1,35,1,2,1,4,x
COc1ccc(OC)c(NC(=O)c2oc3ccccc3c2NC(=O)C2CC2)c1,x,60*,-115,1,1,40*
O=C(CCCN1C(=O)/C(=C/c2ccccc2Cl)SC1=S)NNC(=O)c1ccncc1,67,-7,6,-3,4,x
CCC(=NNc1ccccc1)c1cnnc(-c2ccccc2)n1,x,x,8,x,x,x
CCN(Cc1ccccc1)S(=O)(=O)c1ccc(C(=O)N(CCCN(C)C)c2nc3cc(C)cc(C)c3s2)cc1,x,18,6,24,-4,x
CN1CCN(c2cc(=O)n(C3CCCCC3)c(=O)[nH]2)CC1,9,2,0,1,-1,x
Cc1ccc(S(=O)(=O)Nc2ccc(N3CCCCC3)cc2)cc1,52,-3,1,2,-2,x
COc1cc(C(=O)Nc2cc(-c3nc4cc(C)ccc4o3)ccc2C)cc(OC)c1OC,34,131*,-3,19,0,96*
CCn1c(SCC(=O)NN=Cc2ccccc2OCC(=O)O)nnc1-c1ccc(OC)cc1,x,x,3,x,x,x
SMILES,CHOP inh,XBP1 UPR activ,UCH37 DUB inh,UPR CHOP act,Fh CTSL1 inh,UPR XBP1 confirm
CCOC(=O)/C=c1\s/c(=C\c2ccc(C(=O)OC)cc2)c(=O)n1CC(=O)Nc1ccccc1,-8,92*,x,27,-3,1
COc1cc(C=NNC(=O)c2ccc(NS(=O)(=O)c3cccs3)cc2)cc(OC)c1O,x,x,14,x,x,x
CC1=NN(c2ccccc2)C(=O)/C1=C\c1cn(CCC#N)nc1-c1ccc(Cl)cc1,32,13,5,1,-11,x
O=c1[nH]c(=O)n(Cc2ccco2)c2c1C(C(F)(F)F)(C(F)(F)F)N=C(CCC1CCCCC1)N2,41,43*,-45,10,0,6
O=S(=O)(c1ccc(Cl)cc1)N1c2ccccc2Oc2nc3ccccc3nc21,9,6,-2,-1,-1,x
Fc1ccc(C=NN2CCN(Cc3ccccc3)CC2)cc1,x,x,2,x,x,x
Nc1nonc1-n1nnc(C(=O)NN=Cc2cccc(O)c2)c1CN1CCCC1,x,x,3,x,x,x
Cc1nc2c(N=Nc3ccccc3F)c(N)nn2c(N)c1C#N,2,44*,6,15,4,21
NC(=O)CC(NC(=O)Cc1ccc(Br)cc1)c1ccc(NCCc2cccc(F)c2)c([N+](=O)[O-])c1 (stereo unspecified),-2,-3,1,-2,2,x
COc1ccc(-c2cnc(SCC(=O)Nc3ccc4c(c3)OCO4)n2Cc2ccco2)cc1,41,-1,2,0,x,x
ON=C1C2C3C(Br)C4C5CC(C1C53)C24 (stereo unspecified),x,x,1,x,x,x
Cc1cccc(NC(=O)c2cc3c(=O)n4ccccc4nc3n(CC(C)C)c2=N)c1,-6,99*,9,6,-3,-1
Oc1[nH]c2ccccc2c1N=Nc1nc(Nc2ccccc2)nc(N2CCOCC2)n1,19,86*,3,12,0,8
Cc1cccc2cc(C(c3nnnn3Cc3ccccc3)N3CCCc4ccccc43)c(=O)[nH]c12 (stereo unspecified),77*,76*,-3,11,2,28*
Cc1ccc(-c2nnn(CC(=O)Nc3ccc(S(=O)(=O)N4CCC(C)CC4)cc3)n2)cc1,-26,44*,6,4,0,56*
Cc1ccc(NC(=O)/C(C#N)=C(\N)C(Cl)(Cl)Cl)nc1,101*,30,-3,25,1,-4
O=C(Cc1ccc(Cl)cc1)NN=Cc1ccccc1,x,x,1,x,x,x
N=c1c(S(=O)(=O)c2ccccc2)cc2c(=O)n3ccccc3nc2n1C1CCCC1,x,30*,-22,1,-6,23
COC(=O)c1c(C)oc2ccc(N(C(=O)c3ccncc3)S(=O)(=O)c3ccc4ccccc4c3)cc12,53,-2,1,4,1,x
COc1ccc(C(=O)NC(=S)NNC(=O)[C@H]2C[C@@H]2c2ccccc2)cc1OC,34,65*,1,1,-3,14
CC(=NOC(=O)c1c(-c2c(F)cccc2Cl)noc1C)c1nccs1,x,x,1,x,x,x
